The values below come from ChEMBL document CHEMBL5154634, “A Modular Synthetic Route Involving N-Aryl-2-nitrosoaniline Intermediates Leads to a New Series of 3-Substituted Halogenated Phenazine Antibacterial Agents” (J Med Chem, 2021).

For data set [1], the system named is Staphylococcus epidermidis. The data set is described as follows: Antibacterial activity against methicillin-resistant Staphylococcus epidermidis ATCC 35984 assessed as bacterial growth inhibition incubated for 16 hrs by broth microdilution susceptibility test. The format is functional. A digest of the protocol: (§1)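 CLSI broth microdilution with 11 twofold dilutions (0.05–50 μM). About 10^5 cells per well from a log-phase culture. DMSO vehicle up to 0.5% v/v. At least three independent experiments.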

Data set [2] relates to Staphylococcus aureus. In words: Antibacterial activity against methicillin-resistant Staphylococcus aureus BAA-44 assessed as bacterial growth inhibition incubated for 16 hrs by broth microdilution susceptibility test. It counts as functional. In outline: (§2)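 CLSI broth microdilution with 11 twofold dilutions (0.05–50 μM). Medium was LB for the staphylococci and BHI for VRE 700221. About 10^5 cells per well from a log-phase culture. […] DMSO vehicle up to 0.5% v/v. At least three independent experiments.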

For data set [3], the system named is Staphylococcus aureus. In words: Antibacterial activity against methicillin-resistant Staphylococcus aureus BAA-1707 assessed as bacterial growth inhibition incubated for 16 hrs by broth microdilution susceptibility test. The format is functional. A digest of the protocol:
as §1

The subject of a further data set is Erythrocyte. The data set is described as follows: Hemolytic activity against human RBC at 200 uM measured after 1 hr. The format is toxicity, cell-based. In outline:
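2% hRBCs exposed to compound at 200 μM final, added from DMSO stock, for 1 h at 37 °C. Supernatant OD read at 405 nm. Hemolysis normalized between DMSO (0%) and Triton X (100%); three independent experiments.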

Data set [4] relates to Enterococcus faecium. The data set is described as follows: Bactericidal activity against methicillin-resistant vancomycin-resistant Enterococcus faecium ATCC 700221 planktonic cells assessed as planktonic eradication incubated for 24 hrs followed by incubation for overnight in fresh medium by Calgary biofilm device assay. The format is functional. A digest of the protocol:
(§3)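 Calgary biofilm device. Biofilms grown 24 h at 37 °C in TSB with 0.5% glucose, then challenged 24 h with twofold compound dilutions. 20 μL of challenge medium transferred into fresh TSB with 0.5% glucose and incubated overnight at 37 °C. MBC is the concentration with no visible turbidity. At least three independent experiments.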

Data set [5] concerns Enterococcus faecalis. The data set is described as follows: Bactericidal activity against […] Enterococcus faecalis OG1RF ATCC 47077 planktonic cells assessed as planktonic eradication incubated for 24 hrs followed by incubation for overnight in fresh medium by Calgary biofilm device assay. It counts as functional. In outline:
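Calgary biofilm device in BHI. Biofilms grown 24 h at 37 °C and challenged 24 h with twofold compound dilutions. Challenge medium subcultured 1:10 into fresh BHI overnight at 37 °C. MBC is the concentration with no turbidity. At least three independent experiments.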

For data set [6], the system named is Enterococcus faecalis. In words: Antibacterial activity against Enterococcus faecalis OG1RF ATCC 47077 assessed as bacterial growth inhibition incubated for 16 hrs by broth microdilution susceptibility test. The format is functional.
Data set [7] deals with Enterococcus faecium. The data set is described as follows: Antibiofilm activity against methicillin-resistant vancomycin-resistant Enterococcus faecium ATCC 700221 biofilms assessed as biofilm eradication incubated for 24 hrs followed by incubation for 24 hrs in fresh medium by Calgary biofilm device assay. It counts as functional. In outline: (§4)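 Calgary biofilm device. Mid-log culture diluted 1000-fold in TSB with 0.5% glucose; biofilms grown on pegs 24 h at 37 °C. Pegs washed and challenged with twofold compound dilutions for 24 h at 37 °C, then moved to fresh medium for 24 h. MBEC is the lowest concentration leaving wells non-turbid. At least three independent experiments.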

For data set [8], the system named is Staphylococcus aureus. The data set is described as follows: Bactericidal activity against methicillin-resistant Staphylococcus aureus BAA-1707 planktonic cells assessed as planktonic eradication incubated for 24 hrs followed by incubation for overnight in fresh medium by Calgary biofilm device assay. It counts as functional. A digest of the protocol: as §3

In data set [9] the test system is Staphylococcus epidermidis. In words: Antibiofilm activity against methicillin-resistant Staphylococcus epidermidis ATCC 35984 biofilms assessed as biofilm eradication incubated for 24 hrs followed by incubation for 24 hrs in fresh medium by Calgary biofilm device assay. It counts as functional. In outline: as §4
Data set [10] deals with Enterococcus faecalis. The data set is described as follows: Antibiofilm activity against Enterococcus faecalis OG1RF ATCC 47077 biofilms assessed as biofilm eradication incubated for 24 hrs followed by incubation for 24 hrs in fresh medium by Calgary biofilm device assay. The format is functional. A digest of the protocol:
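Calgary biofilm device. Biofilms grown 24 h at 37 °C in BHI from mid-log culture diluted 1000-fold. Pegs washed and then challenged 24 h with twofold serial dilutions. Pegs moved to fresh BHI for 24 h recovery. MBEC = lowest concentration leaving no turbidity; at least three independent experiments.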

Data set [11] deals with Staphylococcus aureus. The data set is described as follows: Antibiofilm activity against methicillin-resistant Staphylococcus aureus BAA-1707 biofilms assessed as biofilm eradication incubated for 24 hrs followed by incubation for 24 hrs in fresh medium by Calgary biofilm device assay. The format is functional. A digest of the protocol:
as §4

Another data set deals with HeLa. In words: Cytotoxicity against human HeLa cells assessed as reduction in cell viability incubated for 24 hrs by LDH release assay. It counts as toxicity, cell-based. A digest of the protocol:
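HeLa cells in DMEM with 10% FBS, treated at 70–80% confluence with 25, 50 and 100 μM for 24 h. LDH in supernatant measured by 30 min reaction at room temperature, then stop solution and absorbance at 490 nm. Controls: 2% Triton X-100 (maximum), medium only, DMSO vehicle. Three independent experiments.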

Data set [12] has as its system Mycobacterium tuberculosis. In words: Antibacterial activity against Mycobacterium tuberculosis CDC1551 assessed as bacterial growth inhibition incubated for 5 days by luminescence based analysis. The format is functional. The note with it: CDC1551, 120 h, time 5 day. A digest of the protocol:
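Bioluminescent Mtb-lux CDC1551 reporter grown in Middlebrook 7H9 with 0.05% Tween 80, 10% OADC and kanamycin to OD600 0.4–0.8, then diluted to OD600 0.02. Added to twofold drug dilutions (0.003–200 μM). Incubated 5 days at 37 °C, 5% CO2. Luminescence read against 1% DMSO and 10 μM rifampicin controls to give % growth inhibition. MIC taken from a modified Gompertz fit.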

In another data set the test system is HepG2. In words: Cytotoxicity against human HepG2 cells assessed as reduction in cell viability […] by Alamar blue assay. The format is toxicity, cell-based.
The test system of another data set is J774. The data set is described as follows: Cytotoxicity against mouse J774 cells assessed as reduction in cell viability […] by Alamar blue assay. The format is toxicity, cell-based.
Data set [13] has as its system Enterococcus faecium. The data set is described as follows: Antibacterial activity against vancomycin-resistant Enterococcus faecium ATCC 700221 assessed as bacterial growth inhibition incubated for 16 hrs by broth microdilution susceptibility test. The format is functional. In outline: as §2
Data set [14] concerns Staphylococcus epidermidis. In words: Bactericidal activity against methicillin-resistant Staphylococcus epidermidis ATCC 35984 planktonic cells assessed as planktonic eradication incubated for 24 hrs followed by incubation for overnight in fresh medium by Calgary biofilm device assay. It counts as functional. A digest of the protocol: as §3

In brackets after ≈: the same amount, converted by molar mass.

For `Oc1cc(Cl)cc2nc3c(Oc4ccccc4)cccc3nc12`, the MIC (in data set [1]; with Staphylococcus aureus [2]; in the data set with Staphylococcus aureus [3]) was 3.13 µM (≈ 1.01 µg/mL) in each case.
Take `c1ccc(CN(CCN(Cc2ccccn2)Cc2ccccn2)Cc2ccccn2)nc1`: the Activity result in the data set with Erythrocyte is given as “<= 1%”. Moreover, the values for the MBC in the data set on Enterococcus faecium [4], in the data set with Enterococcus faecalis [5] and with Staphylococcus aureus [8] were 188 µM (≈ 79.8 µg/mL), 500 µM (≈ 212 µg/mL) and 250 µM (≈ 106 µg/mL), respectively. Also, the MIC in the data set on Enterococcus faecalis [6], in the data set with Staphylococcus aureus [2] and in the data set on Staphylococcus aureus [3] was 46.9 µM (≈ 19.9 µg/mL) in each case. The MBEC (in the data set with Enterococcus faecium [7]; in data set [9]; with Enterococcus faecalis [10]; with Staphylococcus aureus [11]) was >2000 µM in each case.
For the compound `O=C(O)CN(CCN(CC(=O)O)CC(=O)O)CC(=O)O` [EDETIC ACID], the Activity entry in the data set with Erythrocyte is given as “<= 1%”. Also, in the data set with Enterococcus faecalis [5], the MBC is > 2000 µM. Also, the MIC in the data set on Enterococcus faecalis [6] came to 500 µM (≈ 146 µg/mL); in the data set on Staphylococcus aureus [2] it was 125 µM (≈ 36.5 µg/mL). Also, the MBEC in the data set on Enterococcus faecalis [10] and with Staphylococcus aureus [11] was >2000 µM in each case.
Regarding `Oc1c(Br)c(Cl)c(Br)c2nc3c(Br)cccc3nc12`, the figures for the IC50 in the data set with HeLa, with HepG2 and in the data set on J774 were 100 µM, > 200 µM and > 200 µM, respectively. Moreover, the MIC in data set [12] was 3.91 µM (≈ 1.83 µg/mL); in data set [1] it was 0.1 µM (≈ 0.0467 µg/mL); in the data set on Staphylococcus aureus [2], 0.2 µM (≈ 0.0935 µg/mL); with Enterococcus faecium [13], 0.15 µM (≈ 0.0701 µg/mL). In addition, in the data set on Erythrocyte, the Activity entry was “<= 1%”. Further, the MBC in the data set with Enterococcus faecalis [5] is 6.25 µM (≈ 2.92 µg/mL); in the data set on Staphylococcus aureus [8], 3.13 µM (≈ 1.46 µg/mL). For the same compound, the values for the MBEC (in the data set on Enterococcus faecium [7]; in data set [9]; in the data set with Staphylococcus aureus [11]) were 0.3 µM, […] and 6.25 µM, respectively.
For `CCCCCCCCCC(=O)N[C@@H](Cc1c[nH]c2ccccc12)C(=O)N[C@H](CC(N)=O)C(=O)N[C@@H](CC(=O)O)C(=O)N[C@@H]1C(=O)NCC(=O)N[C@@H](CCCN)C(=O)N[C@@H](CC(=O)O)C(=O)N[C@H](C)C(=O)N[C@@H](CC(=O)O)C(=O)NCC(=O)N[C@H](CO)C(=O)N[C@@H]([C@H](C)CC(=O)O)C(=O)N[C@@H](CC(=O)c2ccccc2N)C(=O)O[C@@H]1C`, in the data set on Enterococcus faecium [4], the MBC came out at 375 µM (≈ 608 µg/mL). For the same compound, the MBEC with Enterococcus faecium [7] is 93.8 µM; in the data set with Staphylococcus aureus [11] it was >2000 µM.
With `Oc1cc(Cl)cc2nc3ccc(Br)cc3nc12`, the MIC was > 50 µM in data set [1], 9.38 µM (≈ 2.9 µg/mL) with Staphylococcus aureus [3] and > 50 µM in the data set on Enterococcus faecium [13].
On to `Cc1cccc2nc3c(O)cc(Cl)cc3nc12`, for which the MIC in data set [1] came to […]; in the data set with Enterococcus faecium [13], 3.13 µM (≈ 0.766 µg/mL).
Take `Cc1c(Br)ccc2nc3c(O)c(Br)c(Cl)c(Br)c3nc12`: the MIC is 0.88 µM (≈ 0.424 µg/mL) in data set [12]; 0.1 µM (≈ 0.0481 µg/mL) in [1]; 0.05 µM (≈ 0.0241 µg/mL) in the data set on Enterococcus faecalis [6]; 0.59 µM (≈ 0.284 µg/mL) with Staphylococcus aureus [3]; ≤ 0.05 µM in the data set on Enterococcus faecium [13]. Also, in the data set with Erythrocyte, the Activity came to 27%. Besides, the IC50 in the data set on HepG2 and in the data set with J774 was > 200 µM each time. Besides, the MBC in the data set on Enterococcus faecium [4] stood at 2.35 µM (≈ 1.13 µg/mL); in the data set on Enterococcus faecalis [5] it was 1.56 µM (≈ 0.751 µg/mL); with Staphylococcus aureus [8], 75 µM (≈ 36.1 µg/mL). For the same compound, the values for the MBEC in the data set on Enterococcus faecium [7], in the data set with Enterococcus faecalis [10] and with Staphylococcus aureus [11] were 0.2 µM, 0.78 µM and 75 µM, respectively.
On to `Oc1cccc2nc3ccccc3nc12`, for which the MIC in data set [1] is 37.5 µM (≈ 7.36 µg/mL); in the data set on Enterococcus faecalis [6] it was > 50 µM; in the data set on Staphylococcus aureus [2], 50 µM (≈ 9.81 µg/mL); in the data set with Staphylococcus aureus [3], 50 µM (≈ 9.81 µg/mL); with Enterococcus faecium [13], > 50 µM.
`Oc1c(Br)c(Cl)c(Br)c2nc3ccc(Br)cc3nc12`: the values for the MBC (in [14]; in the data set on Enterococcus faecium [4]; with Staphylococcus aureus [8]) were 6.25 µM (≈ 2.92 µg/mL), 4.69 µM (≈ 2.19 µg/mL) and 12.5 µM (≈ 5.84 µg/mL), respectively. Also, the Activity in the data set on Erythrocyte came to 5.1%. In addition, the MIC in data set [1] was 0.1 µM (≈ 0.0467 µg/mL); in the data set with Enterococcus faecalis [6], 0.78 µM (≈ 0.365 µg/mL); in the data set on Staphylococcus aureus [2], 1.56 µM (≈ 0.729 µg/mL); with Enterococcus faecium [13], 0.3 µM (≈ 0.14 µg/mL). Also, the MBEC worked out at 6.25 µM in [9] and 12.5 µM in the data set on Staphylococcus aureus [11].
